Our source for the Activity, MIC and Kd values is ChEMBL document CHEMBL4680073, “Total Synthesis of Laspartomycin C and Characterization of Its Antibacterial Mechanism of Action” (J Med Chem, 2016).

The test system of assay [1] is Staphylococcus simulans. The assay is described as follows: Antibacterial activity against Staphylococcus simulans 22 assessed as inhibition of bacterial growth incubated for 16 hrs in presence of C15-PP by broth microdilution assay. The class given is functional, organism-based. In short, it runs like this:
(§1)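 The antibiotic was pre-incubated with the cell wall precursor (e.g. UDP-GlcNAc, C55-PP, C55-P) before being given to the bacteria, with vancomycin as positive control.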
Background: Dilution methods test growth across graded concentrations, often in twofold steps.

For assay [2], the system named is Staphylococcus aureus. The assay is described as follows: Induction of UDP-MurNAc-pentapeptide accumulation in Staphylococcus aureus ATCC 29213 at 10 times MIC incubated for 60 mins by HPLC analysis. It counts as functional.
In assay [3] the test system is Staphylococcus simulans. The assay is described as follows: Antibacterial activity against Staphylococcus simulans 22 assessed as inhibition of bacterial growth incubated for 16 hrs in presence of 10 mM Ca2+ by broth microdilution assay. The class given is functional. The method in brief:
(§2)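 MICs were read in µg/mL against indicator strains S. aureus 29213 and S. simulans 22. The growth medium was supplemented with Ca2+ at 5.0 or 10 mM.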

Assay [4] in a line: Binding affinity to undecaprenyl phosphate (C55-P) in large unilamellar vesicles comprising 1,2-dioleoyl-sn-glycero-3-phosphocholine containing 1.5 mol % C55-P by ITC analysis. In short, it runs like this:
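Isothermal titration calorimetry: DOPC vesicles containing 1.5 mol% C55-P were titrated into the antibiotic solution in HEPES buffer with CaCl2. Heat was plotted against molar ratio.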
For orientation: ITC needs no label: the signal is the heat of the interaction.

In assay [5] the test system is Staphylococcus aureus. The assay is described as follows: Antibacterial activity against Staphylococcus aureus ATCC 29213 assessed as inhibition of bacterial growth incubated for 16 hrs in presence of 10 mM Ca2+ by broth microdilution assay. It counts as functional. In short, it runs like this:
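MIC, read in µg/mL, was determined in growth medium supplemented with Ca2+ at a final 10 mM. The same strain was also tested at 5 mM Ca2+ to check how calcium level affects the MIC.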

Assay [6] deals with Staphylococcus simulans. The assay is described as follows: Antibacterial activity against Staphylococcus simulans 22 assessed as inhibition of bacterial growth incubated for 16 hrs in presence of 5 mM Ca2+ by broth microdilution assay. It counts as functional. In short, it runs like this:
as §2

In assay [7] the test system is Staphylococcus simulans. The assay is described as follows: Antibacterial activity against Staphylococcus simulans 22 assessed as inhibition of bacterial growth incubated for 16 hrs in presence of C55-PP by broth microdilution assay. It counts as functional, organism-based. The method in brief: as §1
Assay [8] can be described thus: Binding affinity to undecaprenyl phosphate (C55-P) at 0.5 to 2 equiv in Ca2+-containing buffer incubated for 2 hrs by TLC-based binding assay. To be noted: dose 0.5-2 equiv.
Assay [9] deals with Staphylococcus simulans. The assay is described as follows: Antibacterial activity against Staphylococcus simulans 22 assessed as inhibition of bacterial growth incubated for 16 hrs in presence of C15-P by broth microdilution assay. It counts as functional, organism-based. In short, it runs like this: as §1
Assay [10] has as its system Staphylococcus aureus. The assay is described as follows: Antibacterial activity against Staphylococcus aureus ATCC 29213 assessed as inhibition of bacterial growth incubated for 16 hrs by broth microdilution assay. It counts as functional. The method in brief:
as §2

For assay [11], the system named is Staphylococcus simulans. The assay is described as follows: Antibacterial activity against Staphylococcus simulans 22 assessed as inhibition of bacterial growth incubated for 16 hrs in presence of C55-P by broth microdilution assay. The class given is functional, organism-based. The method in brief: as §1
Assay [12] is described as follows: Binding affinity to lipid II at 0.5 to 2 equiv in Ca2+-containing buffer incubated for 2 hrs by TLC-based binding assay. To be noted: dose 0.5-2 equiv.
Assay [13] in a line: Binding affinity to undecaprenyl phosphate (C55-P) assessed as reduction in lipid II synthesis at 0.5 to 2 equiv in presence of UDP-GlcNAc, UDPMurNAc-pentapeptide and Micrococcus flavus membrane vesicles and measured after 2 hrs by TLC analysis. The note with it: dose 0.5-2 equiv. In short, it runs like this: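 C55-P was pre-treated with the antibiotic over a range of concentrations. UDP-GlcNAc, UDP-MurNAc-pentapeptide and M. flavus membrane vesicles containing MraY and MurG were then added, and lipid II formation was monitored.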

Values after ≈ are worked out from the molar mass of the structure shown. Active and inactive are the calls of the source. The calls are words filed in the database; no cut-off is given here. Bridge positions count the residues as written; N and C are the ends. Square brackets hold non-standard residues; d marks the D form. Peptide text beside a SMILES is read from it. * marks the point of attachment. Tetradecenoyl(2E,13-Me) = CC(C)CCCCCCCCC/C=C/C(=O)*; d(aThr) = C[C@@H](O)[C@@H](N)C(=O)O; dPip = O=C(O)[C@H]1CCCCN1; Dap = NC[C@H](N)C(=O)O

On to `CC[C@H](C)[C@@H]1NC(=O)[C@@H]([C@@H](C)O)NC(=O)CNC(=O)[C@H](CC(=O)O)NC(=O)CNC(=O)[C@H](CC(=O)O)NC(=O)CNC(=O)[C@H]2CCCCN2C(=O)[C@@H](NC(=O)[C@H](CC(=O)O)NC(=O)/C=C/CCCCCCCCCC(C)C)CNC(=O)[C@@H]2CCCN2C1=O` ({Tetradecenoyl(2E,13-Me)}-D[Dap][dPip]GDGDG[d(aThr)]IP; lactam 2-C), for which the outcome in assay [1], in assay [2] and in assay [8] was Active. Besides, the MIC (in general, the least concentration at which growth counts as inhibited) was at most 1 µg/mL in assay [3], 2 µg/mL in [5], 4 µg/mL in assay [6] and 4 µg/mL (≈ 3.21 µM) in assay [10]. The affinity in assay [4], expressed as Kd, was 7.3 nM. The result in assay [7], in assay [9], in [11] and in assay [12] was inactive. For the same molecule, in [13], the Activity result was “Dose-dependent effect”.
